Assay results taken from ChEMBL document CHEMBL1121718, “Novel tetracyclic spiropiperidines. 1. 3-Aryl-1,3-dihydrospiro[benzo[c]thiophene-1,4'-piperidines] as potential antidepressants” (1981).

Key:
[1] = test system: Rattus norvegicus; assay: Antidepressant activity was measured by the potentiation of head twitching induced by 5-hydroxy-tryptophan in pargyline-pretreated rats after ip administration; format: functional
Summary of the method: (§1)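 Male Wistar rats (150–200 g), six per group (ten per dose in dose-range runs), received pargyline HCl 75 mg/kg sc 4 h before testing. Compound in distilled water plus Tween 80 was given ip 30 min before, then L-5-HTP 1.0 mg/kg ip. From 5 min after 5-HTP, rats were observed 15 min for head twitching with coarse tremors. Results are percent potentiation normalized to vehicle; ED50 with 95% limits by linear regression.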

[2] = test system: Mus musculus; assay: Antidepressant activity was measured by the inhibition of tetrabenazine (TBZ) ptosis in mice after po administration […]; format: functional
[3] = test system: Mus musculus; assay: Antidepressant activity was measured by the inhibition of tetrabenazine (TBZ) ptosis in mice after i.p. administration.; format: functional; conditions: ip
Summary of the method: (§2)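 Male Charles River CD-1 mice (20–30 g), groups of five, dosed ip with compound in distilled water plus a few drops of Tween 80. Tetrabenazine methanesulfonate was given at 40 mg/kg ip 30 min later. After another 30 min, ptosis was scored 0–2 (eyes open, half-open, closed). ED50 and 95% confidence intervals came from linear regression of the scores.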

[4] = test system: Mus musculus; assay: Antidepressant activity was measured by the inhibition of tetrabenazine (TBZ) ptosis in mice after ip administration; format: functional; summary of the method: as §2
[5] = test system: Mus musculus; assay: Antidepressant activity was measured by the inhibition of tetrabenazine (TBZ) ptosis in mice after po administration; format: functional
Summary of the method: as §2, with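 “dosed orally” for “dosed ip”, “ip 60” for “ip 30”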

[6] = test system: Mus musculus; assay: Antidepressant activity was measured by the inhibition of tetrabenazine ptosis in mice after po administration.; format: functional
Summary of the method: as §2, with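 “dosed orally” for “dosed ip”, “ip 60” for “ip 30”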

[7] = test system: Rattus norvegicus; assay: Antidepressant activity was measured by the potentiation of head twitching induced by 5-hydroxy-tryptophan in pargyline-pretreated rats after ip administration; d= Seizures before 5-HTP dosing; format: functional, organism-based; summary of the method: as §1
[8] = test system: Rattus norvegicus; assay: Antidepressant activity was measured by the potentiation of head twitching induced by 5-hydroxy-tryptophan in pargyline-pretreated rats after po administration.
[9] = test system: Rattus norvegicus; assay: Antidepressant activity was measured by the potentiation of head twitching induced by 5-hydroxy-tryptophan in pargyline-pretreated rats after ip administration;d=Seizures before 5-HTP dosing; format: functional, organism-based; summary of the method: as §1

| SMILES | ED50 [1] | ED50 [3] | ED50 [6] | other results |
| --- | --- | --- | --- | --- |
| c1ccc(C2SC3(CCNCC3)c3ccccc32)cc1 (stereo not given) | 3 mg/kg | 1.1 mg/kg | – | ED50 [2]: 1.1 mg/kg |
| CNCCCN1c2ccccc2CCc2ccccc21 [DESIPRAMINE] | > 10 mg/kg | – | – | ED50 [4]: 0.8 mg/kg; ED50 [5]: 1.6 mg/kg |
| Clc1ccc(C2SC3(CCNCC3)c3ccccc32)c(Cl)c1 (stereo not given) | 2.2 mg/kg | 2.4 mg/kg | 3.8 mg/kg | – |
| Br.CN1CCC2(CC1)SC(c1ccccc1F)c1ccccc12 (stereo not given) | > 10 mg/kg | 3 mg/kg | 2.1 mg/kg | – |
| CNCCC(Oc1ccc(C(F)(F)F)cc1)c1ccccc1 (stereo not given) [FLUOXETINE] | 0.6 mg/kg | – | – | – |
| CN1CCC2(CC1)SC(c1ccc(F)cc1)c1ccccc12 (stereo not given) | 1.5 mg/kg | 1.4 mg/kg | 3.1 mg/kg | – |
| Br.CN1CCC2(CC1)SC(c1cccc(Cl)c1)c1ccccc12 (stereo not given) | – | 0.9 mg/kg | 1.3 mg/kg | ED50 [7]: Seizures before dosing |
| Cc1ccc(C2SC3(CCNCC3)c3ccccc32)cc1 (stereo not given) | 0.16 mg/kg | 0.69 mg/kg | 3.6 mg/kg | – |
| CN1CCC2(CC1)SC(c1ccccc1)c1ccc(F)cc12 (stereo not given) | > 10 mg/kg | 1.8 mg/kg | 2.8 mg/kg | – |
| Br.Cc1cccc(C2SC3(CCN(C)CC3)c3ccccc32)c1 (stereo not given) | > 2 mg/kg | ~20 mg/kg | – | – |
| Cc1ccc(C2SC3(CCN(C)CC3)c3ccccc32)cc1 (stereo not given) | 1 mg/kg | ~3 mg/kg | – | – |
| CN1CCC2(CC1)SC(c1cccc(F)c1)c1ccccc12 (stereo not given) | > 10 mg/kg | 0.83 mg/kg | 3.3 mg/kg | – |
| Fc1ccc(C2SC3(CCNCC3)c3ccccc32)cc1 (stereo not given) | 0.32 mg/kg | 0.67 mg/kg | 2.1 mg/kg | – |
| Cc1ccccc1C1SC2(CCN(C)CC2)c2ccccc21 (stereo not given) | > 10 mg/kg | 0.77 mg/kg | 1.3 mg/kg | – |
| Fc1ccccc1C1SC2(CCNCC2)c2ccccc21 (stereo not given) | 3.9 mg/kg | 0.78 mg/kg | 6.6 mg/kg | – |
| Clc1ccccc1C1SC2(CCNCC2)c2ccccc21 (stereo not given) | 4.4 mg/kg | – | 2.2 mg/kg | – |

| SMILES | ED50 [1] | ED50 [3] | ED50 [6] | other results |
| --- | --- | --- | --- | --- |
| Cc1cccc(C2SC3(CCNCC3)c3ccccc32)c1 (stereo not given) | 0.71 mg/kg | 1.9 mg/kg | 2.9 mg/kg | – |
| CN1CCC2(CC1)SC(c1ccccc1Cl)c1ccccc12 (stereo not given) | 10.1 mg/kg | 0.6 mg/kg | 3.6 mg/kg | – |
| FC(F)(F)c1cccc(C2SC3(CCNCC3)c3ccccc32)c1 (stereo not given) | – | 1.2 mg/kg | 1.7 mg/kg | – |
| Clc1ccc(C2SC3(CCNCC3)c3ccccc32)cc1Cl (stereo not given) | 0.4 mg/kg | – | 0.82 mg/kg | – |
| CN(C)CCCN1c2ccccc2CCc2ccc(Cl)cc21 [CLOMIPRAMINE] | 3.1 mg/kg | – | – | ED50 [4]: 0.73 mg/kg; ED50 [5]: 3.5 mg/kg |
| Cc1ccccc1C1SC2(CCNCC2)c2ccccc21 (stereo not given) | 2.8 mg/kg | – | 1.4 mg/kg | – |
| CN1CCC2(CC1)SC(c1ccc(Cl)cc1)c1ccccc12 (stereo not given) | 0.4 mg/kg | 1.3 mg/kg | 1.4 mg/kg | – |
| Clc1ccc(C2SC3(CCNCC3)c3ccccc32)cc1 (stereo not given) | 0.03 mg/kg | 2.1 mg/kg | 1.6 mg/kg | ED50 [8]: 0.78 mg/kg |
| CN1CCC2(CC1)SC(c1ccc(Cl)c(Cl)c1)c1ccccc12 (stereo not given) | 0.58 mg/kg | 3.5 mg/kg | 6.1 mg/kg | – |
| CN(C)CCC=C1c2ccccc2CCc2ccccc21 [AMITRIPTYLINE] | 7.1 mg/kg | 1.5 mg/kg | 7.8 mg/kg | – |
| CN1CCC2(CC1)SC(c1ccccc1)c1ccccc12 (stereo not given) | 3.4 mg/kg | – | – | ED50 [4]: 2.5 mg/kg; ED50 [5]: 4.6 mg/kg |
| Br.CN1CCC2(CC1)SC(c1ccc(Cl)cc1Cl)c1ccccc12 (stereo not given) | 0.91 mg/kg | 1.6 mg/kg | 3.8 mg/kg | – |
| Clc1cccc(C2SC3(CCNCC3)c3ccccc32)c1 (stereo not given) | – | 0.52 mg/kg | 1.8 mg/kg | ED50 [9]: Seizures before dosing |
| Fc1cccc(C2SC3(CCNCC3)c3ccccc32)c1 (stereo not given) | 0.16 mg/kg | – | 3.1 mg/kg | – |
| CN1CCC2(CC1)SC(c1cccc(C(F)(F)F)c1)c1ccccc12 (stereo not given) | 0.52 mg/kg | 0.73 mg/kg | 1.6 mg/kg | – |
